Assay results from ChEMBL document CHEMBL4689842, “EUbOPEN Chemogenomics Library wave 1” (2021).
Where “and” joins values, the source holds several entries; their conditions need not be identical. Equal values may be shown once.

Tested on: Fibroblast
Experiment: Multiplex assay against human fibroblast
Format: toxicity, cell-based
Outline: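 On a CQ1 microscope at 37°C and 5% CO2, live cells were imaged after compound addition. They had been stained at seeding with Hoechst33342, BioTracker Green Microtubule Cytoskeleton Dye, MitoTracker Red and Annexin V Alexa Fluor 680. CellPathfinder machine-learning gating assigned cells to Hoechst high-intensity objects or normal cells, normal cells to healthy, pyknosed or fragmented nuclei, and pyknosed cells to mitotic or apoptotic. Tubulin, mitochondrial-mass and membrane-permeability phenotypes are per cents of healthy-nucleus cells.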

[1] = 12 h, 1 µM, compound concentration 1 uM, replicate 1
[2] = 12 h, 1 µM, compound concentration 1 uM, replicate 2
[3] = 12 h, 10 µM, compound concentration 10 uM, replicate 1
[4] = 12 h, 10 µM, compound concentration 10 uM, replicate 2
[5] = 24 h, 1 µM, compound concentration 1 uM, replicate 1
[6] = 24 h, 1 µM, compound concentration 1 uM, replicate 2
[7] = 24 h, 10 µM, compound concentration 10 uM, replicate 1
[8] = 24 h, 10 µM, compound concentration 10 uM, replicate 2
[9] = 48 h, 1 µM, compound concentration 1 uM, replicate 1
[10] = 48 h, 1 µM, compound concentration 1 uM, replicate 2
[11] = 48 h, 10 µM, compound concentration 10 uM, replicate 1
[12] = 48 h, 10 µM, compound concentration 10 uM, replicate 2

## Cn1cc(-c2[nH]c3cc(NC(=O)[C@H](N)C4CCCCC4)cc4c3c2C=NNC4=O)cn1
[1]
  Population Apoptotic (%): 76%
  Population Fragmented Nuclei (%): 27%
  Population Healthy Nuclei (%): 42%
  Population Hoechst High Intensity Objects (%): 8%
  Population Membrane Permeable-Phenotype (%): 18%
  Population Mitochondria Different-Phenotype (%): 13%
  Population Mitotic Cells (%): 23%
  Population Normal (%): 91%
  Population Pyknosed Nuclei (%): 30%
  Population Tubulin-Different-Phenotype (%): 28%
  Total Cell Count: 138
[2]
  Population Apoptotic (%): 33%
  Population Fragmented Nuclei (%): 13%
  Population Healthy Nuclei (%): 72%
  Population Hoechst High Intensity Objects (%): 3%
  Population Membrane Permeable-Phenotype (%): 4%
  Population Mitochondria Different-Phenotype (%): 7%
  Population Mitotic Cells (%): 66%
  Population Normal (%): 96%
  Population Pyknosed Nuclei (%): 13%
  Population Tubulin-Different-Phenotype (%): 12%
  Total Cell Count: 51
[3]
  Population Apoptotic (%): 69%
  Population Fragmented Nuclei (%): 48%
  Population Healthy Nuclei (%): 38%
  Population Hoechst High Intensity Objects (%): 20%
  Population Membrane Permeable-Phenotype (%): 20%
  Population Mitochondria Different-Phenotype (%): 4%
  Population Mitotic Cells (%): 30%
  Population Normal (%): 79%
  Population Pyknosed Nuclei (%): 13%
  Population Tubulin-Different-Phenotype (%): 43%
  Total Cell Count: 244
[4]
  Population Fragmented Nuclei (%): 37%
  Population Healthy Nuclei (%): 42%
  Population Hoechst High Intensity Objects (%): 9%
  Population Membrane Permeable-Phenotype (%): 21%
  Population Mitochondria Different-Phenotype (%): 53%
  Population Normal (%): 90%
  Population Pyknosed Nuclei (%): 19%
  Population Tubulin-Different-Phenotype (%): 57%
  Total Cell Count: 91
[5]
  Population Apoptotic (%): 58%
  Population Fragmented Nuclei (%): 27%
  Population Healthy Nuclei (%): 44%
  Population Hoechst High Intensity Objects (%): 12%
  Population Membrane Permeable-Phenotype (%): 20%
  Population Mitochondria Different-Phenotype (%): 3%
  Population Mitotic Cells (%): 41%
  Population Normal (%): 87%
  Population Pyknosed Nuclei (%): 28%
  Population Tubulin-Different-Phenotype (%): 26%
  Total Cell Count: 137
[6]
  Population Apoptotic (%): 43%
  Population Fragmented Nuclei (%): 13%
  Population Healthy Nuclei (%): 70%
  Population Hoechst High Intensity Objects (%): 3%
  Population Membrane Permeable-Phenotype (%): 9%
  Population Mitochondria Different-Phenotype (%): 6%
  Population Mitotic Cells (%): 56%
  Population Normal (%): 96%
  Population Pyknosed Nuclei (%): 15%
  Population Tubulin-Different-Phenotype (%): 15%
  Total Cell Count: 52
[7]
  Population Apoptotic (%): 62%
  Population Fragmented Nuclei (%): 54%
  Population Healthy Nuclei (%): 37%
  Population Hoechst High Intensity Objects (%): 23%
  Population Membrane Permeable-Phenotype (%): 20%
  Population Mitochondria Different-Phenotype (%): 1%
  Population Mitotic Cells (%): 37%
  Population Normal (%): 76%
  Population Pyknosed Nuclei (%): 8%
  Population Tubulin-Different-Phenotype (%): 52%
  Total Cell Count: 256
[8]
  Population Apoptotic (%): 86%
  Population Fragmented Nuclei (%): 34%
  Population Healthy Nuclei (%): 29%
  Population Hoechst High Intensity Objects (%): 16%
  Population Membrane Permeable-Phenotype (%): 44%
  Population Mitochondria Different-Phenotype (%): 61%
  Population Mitotic Cells (%): 13%
  Population Normal (%): 83%
  Population Pyknosed Nuclei (%): 36%
  Population Tubulin-Different-Phenotype (%): 55%
  Total Cell Count: 106
[9]
  Population Apoptotic (%): 43%
  Population Fragmented Nuclei (%): 30%
  Population Healthy Nuclei (%): 49%
  Population Hoechst High Intensity Objects (%): 14%
  Population Membrane Permeable-Phenotype (%): 26%
  Population Mitochondria Different-Phenotype (%): 3%
  Population Mitotic Cells (%): 56%
  Population Normal (%): 85%
  Population Pyknosed Nuclei (%): 20%
  Population Tubulin-Different-Phenotype (%): 26%
  Total Cell Count: 134
[10]
  Population Apoptotic (%): 0%
  Population Fragmented Nuclei (%): 47%
  Population Healthy Nuclei (%): 50%
  Population Hoechst High Intensity Objects (%): 15%
  Population Membrane Permeable-Phenotype (%): 20%
  Population Mitochondria Different-Phenotype (%): 2%
  Population Mitotic Cells (%): 100%
  Population Normal (%): 84%
  Population Pyknosed Nuclei (%): 2%
  Population Tubulin-Different-Phenotype (%): 38%
  Total Cell Count: 103
[11]
  Population Apoptotic (%): 77%
  Population Fragmented Nuclei (%): 52%
  Population Healthy Nuclei (%): 41%
  Population Hoechst High Intensity Objects (%): 39%
  Population Membrane Permeable-Phenotype (%): 14%
  Population Mitochondria Different-Phenotype (%): 3%
  Population Mitotic Cells (%): 22%
  Population Normal (%): 60%
  Population Pyknosed Nuclei (%): 5%
  Population Tubulin-Different-Phenotype (%): 36%
  Total Cell Count: 251
[12]
  Population Apoptotic (%): 50%
  Population Fragmented Nuclei (%): 62%
  Population Healthy Nuclei (%): 35%
  Population Hoechst High Intensity Objects (%): 32%
  Population Membrane Permeable-Phenotype (%): 11%
  Population Mitochondria Different-Phenotype (%): 2%
  Population Mitotic Cells (%): 50%
  Population Normal (%): 67%
  Population Pyknosed Nuclei (%): 1%
  Population Tubulin-Different-Phenotype (%): 53%
  Total Cell Count: 186

## Cn1c(-c2csc(C3CCN(CC4=NC5N=CC=CC5N4)CC3)n2)nc2ccccc21 (stereo not given) [BAY-070]
[3]
  Population Apoptotic (%): 66% and 86%
  Population Fragmented Nuclei (%): 30% and 26%
  Population Healthy Nuclei (%): 53% and 58%
  Population Hoechst High Intensity Objects (%): 11% and 14%
  Population Membrane Permeable-Phenotype (%): 12% and 9%
  Population Mitochondria Different-Phenotype (%): 4%
  Population Mitotic Cells (%): 33% and 13%
  Population Normal (%): 88% and 85%
  Population Pyknosed Nuclei (%): 15%
  Total Cell Count: 238 and 282
[4]
  Population Fragmented Nuclei (%): 66% and 53%
  Population Healthy Nuclei (%): 21% and 36%
  Population Hoechst High Intensity Objects (%): 33% and 37%
  Population Membrane Permeable-Phenotype (%): 36% and 29%
  Population Normal (%): 66% and 62%
  Population Pyknosed Nuclei (%): 11% and 10%
  Total Cell Count: 77 and 75
[7]
  Population Apoptotic (%): 51% and 62%
  Population Fragmented Nuclei (%): 23% and 16%
  Population Healthy Nuclei (%): 61% and 67%
  Population Hoechst High Intensity Objects (%): 10% and 13%
  Population Membrane Permeable-Phenotype (%): 9% and 8%
  Population Mitotic Cells (%): 48% and 37%
  Population Normal (%): 89% and 86%
  Population Pyknosed Nuclei (%): 15% and 16%
  Total Cell Count: 222 and 285
[8]
  Population Fragmented Nuclei (%): 65% and 57%
  Population Healthy Nuclei (%): 23% and 30%
  Population Hoechst High Intensity Objects (%): 41% and 29%
  Population Membrane Permeable-Phenotype (%): 30% and 22%
  Population Mitotic Cells (%): 100% and 42%
  Population Normal (%): 58% and 70%
  Population Pyknosed Nuclei (%): 11%
  Population Tubulin-Different-Phenotype (%): 40% and 50%
  Total Cell Count: 74 and 84
